The source made the active and inactive calls. The rule behind the calls is not given here.
Assays:
MDA-MB-231 [1] = assay: Cell cycle arrest in human triple-negative MDA-MB-231 cells assessed as accumulation at G0/G1 phase at 2.5 uM after 12 hrs by propidium iodide staining-based flow cytometry (reference value: 48.36%); format: functional
MDA-MB-231 [2] = assay: Cell cycle arrest in human triple-negative MDA-MB-231 cells assessed as accumulation at G2/M phase at 2.5 uM after 12 hrs by propidium iodide staining-based flow cytometry (reference value: 20.40%); format: functional
MDA-MB-231 [3] = assay: Cell cycle arrest in human triple-negative MDA-MB-231 cells assessed as accumulation at S phase at 2.5 uM after 12 hrs by propidium iodide staining-based flow cytometry (reference value: 31.23%); format: functional
MDA-MB-231 [4] = assay: Induction of apoptosis in human triple-negative MDA-MB-231 cells assessed as necrotic cells after 12 hrs by Annexin V-FITC/propidium iodide staining-based flow cytometry (reference value: 0.1%); format: functional
MDA-MB-231 [5] = assay: Induction of apoptosis in human triple-negative MDA-MB-231 cells assessed as viable cells after 12 hrs by Annexin V-FITC/propidium iodide staining-based flow cytometry (reference value: 93.1%); format: functional
MDA-MB-231 [6] = assay: Induction of apoptosis in human triple-negative MDA-MB-231 cells assessed as early apoptotic cells after 12 hrs by Annexin V-FITC/propidium iodide staining-based flow cytometry (reference value: 3.1%); format: functional
MDA-MB-231 [7] = assay: Induction of apoptosis in human triple-negative MDA-MB-231 cells at 2.5 uM after 6 to 48 hrs by microscopic analysis; format: functional, cell-based
MDA-MB-231 [8] = assay: Antiproliferative activity against human triple-negative MDA-MB-231 cells at 35 uM after 72 hrs by CellTiter-Glo assay; format: functional, cell-based
Homo sapiens = species on record: Homo sapiens; assay: Antiproliferative activity against human ER-positive MA11 cells at 48 uM after 72 hrs by CellTiter-Glo assay; format: functional
MCF7 [9] = assay: Antiproliferative activity against human ER-positive MCF7 cells at 48 uM after 72 hrs by CellTiter-Glo assay; format: functional, cell-based
MDA-MB-231 [10] = assay: Cell cycle arrest in human triple-negative MDA-MB-231 cells assessed as accumulation at G0/G1 phase at 30.0 uM after 12 hrs by propidium iodide staining-based flow cytometry (reference value: 48.36%); format: functional
MDA-MB-231 [11] = assay: Cell cycle arrest in human triple-negative MDA-MB-231 cells assessed as accumulation at G2/M phase at 30.0 uM after 12 hrs by propidium iodide staining-based flow cytometry (reference value: 20.40%); format: functional
MDA-MB-231 [12] = assay: Cell cycle arrest in human triple-negative MDA-MB-231 cells assessed as accumulation at S phase at 30.0 uM after 12 hrs by propidium iodide staining-based flow cytometry (reference value: 31.23%); format: functional
MDA-MB-231 [13] = assay: Induction of DNA fragmentation in human triple-negative MDA-MB-231 cells at 30 uM by propidium iodide staining-based flow cytometry; format: functional, cell-based
MDA-MB-231 [14] = assay: Induction of apoptosis in human triple-negative MDA-MB-231 cells assessed as late apoptotic cells after 12 hrs by Annexin V-FITC/propidium iodide staining-based flow cytometry (reference value: 3.7%); format: functional
MDA-MB-231 [15] = assay: Induction of apoptosis in human triple-negative MDA-MB-231 cells assessed as increase in cleaved PARP level by western blot analysis; format: functional, cell-based; conditions: TDE = time-dependent effect
MDA-MB-231 [16] = assay: Induction of apoptosis in human triple-negative MDA-MB-231 cells assessed as increase in DR5 level after 12 hrs by western blot analysis; format: functional, cell-based
MDA-MB-231 [17] = assay: Induction of apoptosis in human triple-negative MDA-MB-231 cells assessed as increase in cleaved caspase-8 level after 6 to 12 hrs by western blot analysis; format: functional, cell-based
MDA-MB-231 [18] = assay: Induction of apoptosis in human triple-negative MDA-MB-231 cells assessed as increase in cleaved caspase-9 level after 6 to 12 hrs by western blot analysis; format: functional, cell-based
MDA-MB-231 [19] = assay: Induction of apoptosis in human triple-negative MDA-MB-231 cells assessed as increase in cleaved caspase-3 level after 6 to 12 hrs by western blot analysis; format: functional, cell-based
MDA-MB-231 [20] = assay: Induction of apoptosis in human triple-negative MDA-MB-231 cells assessed as decrease in caspase-7 level after 6 to 12 hrs by western blot analysis; format: functional, cell-based
MDA-MB-231 [21] = assay: Antiproliferative activity against human triple-negative MDA-MB-231 cells after 72 hrs by CellTiter-Glo assay; format: functional, cell-based; conditions: MDA-MB-231, 72 h
MDA-MB-231 [22] = assay: Antiproliferative activity against human triple-negative MDA-MB-231 cells at 9 uM after 72 hrs by CellTiter-Glo assay; format: functional, cell-based
MCF7 [23] = assay: Antiproliferative activity against human ER-positive MCF7 cells after 72 hrs by CellTiter-Glo assay; format: functional, cell-based
[24] = Half life in human microsomes; format: ADME, Microsome
[25] = Half life in mouse microsomes; format: ADME, Microsome
[26] = Intrinsic clearance in human microsomes; format: ADME, Microsome
[27] = Intrinsic clearance in mouse microsomes; format: ADME, Microsome
[28] = Plasma protein binding in human; format: ADME, cell-free; conditions: read-out: PPB (converted)
[29] = Plasma protein binding in mouse; format: ADME; conditions: read-out: PPB (converted)
[30] = Half life in human plasma; format: ADME, cell-free
Outline: (§1)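 Compound stability incubated in human or mouse plasma; half-life determined, with known drugs as controls.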

[31] = Half life in mouse plasma; format: ADME, cell-free; outline: as §1
[32] = Permeability of the compound at pH 7.4 by PAMPA assay; format: physicochemical; conditions: read-out: permeability
[33] = Apparent permeability from apical to basolateral side in human Caco2 cells; format: ADME, cell-based; conditions: Caco-2
[34] = Apparent permeability from basolateral to apical side in human Caco2 cells; format: ADME, cell-based; conditions: Caco-2
[35] = Efflux ratio of permeability from basolateral to apical side over apical to basolateral side in human Caco2 cells; format: ADME, cell-based; conditions: Caco-2
MDA-MB-231 [36] = assay: Cell cycle arrest in human triple-negative MDA-MB-231 cells assessed as accumulation at G0/G1 phase at 8.5 uM after 12 hrs by propidium iodide staining-based flow cytometry (reference value: 48.36%); format: functional
MDA-MB-231 [37] = assay: Cell cycle arrest in human triple-negative MDA-MB-231 cells assessed as accumulation at G2/M phase at 8.5 uM after 12 hrs by propidium iodide staining-based flow cytometry (reference value: 20.40%); format: functional
MDA-MB-231 [38] = assay: Cell cycle arrest in human triple-negative MDA-MB-231 cells assessed as accumulation at S phase at 8.5 uM after 12 hrs by propidium iodide staining-based flow cytometry (reference value: 31.23%); format: functional
MDA-MB-231 [39] = assay: Induction of DNA fragmentation in human triple-negative MDA-MB-231 cells at 8.5 uM by propidium iodide staining-based flow cytometry; format: functional, cell-based; conditions: TDE = time-dependent effect
MDA-MB-231 [40] = assay: Induction of apoptosis in human triple-negative MDA-MB-231 cells assessed as cell shrinkage at 16 uM after 6 to 48 hrs by microscopic analysis; format: functional, cell-based
MDA-MB-231 [41] = assay: Induction of apoptosis in human triple-negative MDA-MB-231 cells assessed as cell detachment at 16 uM after 6 to 48 hrs by microscopic analysis; format: functional, cell-based
MDA-MB-231 [42] = assay: Induction of apoptosis in human triple-negative MDA-MB-231 cells assessed as cell death at 16 uM after 6 to 48 hrs by microscopic analysis; format: functional, cell-based
[43] = Permeability of the compound at pH 7.4 assessed as drug retention by PAMPA assay; format: physicochemical
MDA-MB-231 [44] = assay: Antiproliferative activity against human triple-negative MDA-MB-231 cells at <= 50 uM after 72 hrs by CellTiter-Glo assay; format: functional, cell-based
HEK293 = assay: Cytotoxicity against HEK293 cells at <= 50 uM after 72 hrs by CellTiter-Glo assay; format: cell-based; conditions: human, hek293, 72 h
HepG2 = assay: Cytotoxicity against human HepG2 cells at <= 50 uM after 72 hrs by CellTiter-Glo assay; format: cell-based; conditions: hepg2, 72 h
MDA-MB-231 [45] = assay: Antiproliferative activity against human triple-negative MDA-MB-231 cells at 29 uM after 72 hrs by CellTiter-Glo assay; format: functional, cell-based
MDA-MB-231 [46] = assay: Cell cycle arrest in human triple-negative MDA-MB-231 cells assessed as accumulation at G0/G1 phase at 28.5 uM after 12 hrs by propidium iodide staining-based flow cytometry (reference value: 48.36%); format: functional
MDA-MB-231 [47] = assay: Cell cycle arrest in human triple-negative MDA-MB-231 cells assessed as accumulation at G2/M phase at 28.5 uM after 12 hrs by propidium iodide staining-based flow cytometry (reference value: 20.40%); format: functional
MDA-MB-231 [48] = assay: Cell cycle arrest in human triple-negative MDA-MB-231 cells assessed as accumulation at S phase at 28.5 uM after 12 hrs by propidium iodide staining-based flow cytometry (reference value: 31.23%); format: functional

For `CN[C@@H]1C[C@H]2O[C@@](C)([C@@H]1OC)n1c3ccccc3c3c4c(c5c6ccccc6n2c5c31)C(=O)NC4` [STAUROSPORINE], the Activity (MDA-MB-231 [1]) was 43.5%, the Activity (MDA-MB-231 [2]) was 23.28% and the Activity (MDA-MB-231 [3]) was 33.22%. For the same compound, the Activity (MDA-MB-231 [4]) was 0.5%, the Activity (MDA-MB-231 [5]) was 55.7% and the Activity (MDA-MB-231 [6]) was 25%. For the same compound, the Activity (MDA-MB-231 [7]) was “inactive”.

In the case of `CC(C)c1ccc2c(c1)CC[C@H]1[C@](C)(CNS(=O)(=O)c3ccc(C=O)cc3)CCC[C@]21C`, the Activity (MDA-MB-231 [8]) is reported as “Active”, the Activity (Homo sapiens) is reported as “Active” and the Activity (MCF7 [9]) is reported as “inactive”. For the same compound, the Activity (MDA-MB-231 [10]) was 63.41%, the Activity (MDA-MB-231 [11]) was 16.89% and the Activity (MDA-MB-231 [12]) was 19.7%. For the same compound, the Activity (MDA-MB-231 [13]) was “Active”, the Activity (MDA-MB-231 [4]) was 0.2% and the Activity (MDA-MB-231 [14]) was 6%. For the same compound, the Activity (MDA-MB-231 [5]) was 90.4%, the Activity (MDA-MB-231 [6]) was 3.4% and the Activity (MDA-MB-231 [15]) was “tde”. The Activity (MDA-MB-231 [16]) was “Active”, the Activity (MDA-MB-231 [17]) was “Active” and the Activity (MDA-MB-231 [18]) was “Active”. For the same compound, the Activity (MDA-MB-231 [19]) was “Active” and the Activity (MDA-MB-231 [20]) was “Active”.

For `CC(C)c1ccc2c(c1)CC[C@H]1[C@](C)(CNS(=O)(=O)c3c(F)c(F)c(F)c(F)c3F)CCC[C@]21C`, the EC50 (MDA-MB-231 [21]) was 9 µM, the Activity (MDA-MB-231 [22]) was “Active” and the Activity (MCF7 [23]) was “inactive”. It also gave a half-life [24] of 0.93 h, a half-life [25] of 0.51 h and a CLint scaled [26] of 22.3 mL/min/kg. It also gave a CLint scaled [27] of 112 mL/min/kg, a fraction unbound [28] of 0.052 and a fraction unbound [29] of 0.007. It also gave a half-life [30] of 6.76 h, a half-life [31] of 37.7 h and a Papp [32] of 62.5 ×10⁻⁶ cm/s. For the same compound, the Papp A→B [33] was 1.96 ×10⁻⁶ cm/s, the Papp B→A [34] was 1.57 ×10⁻⁶ cm/s and the efflux ratio [35] was 0.8. The Activity (MDA-MB-231 [36]) was 61.26%, the Activity (MDA-MB-231 [37]) was 18.37% and the Activity (MDA-MB-231 [38]) was 20.37%. For the same compound, the Activity (MDA-MB-231 [39]) was “tde”, the Activity (MDA-MB-231 [4]) was 0.5% and the Activity (MDA-MB-231 [14]) was 16.7%. For the same compound, the Activity (MDA-MB-231 [5]) was 61.5%, the Activity (MDA-MB-231 [6]) was 21.3% and the Activity (MDA-MB-231 [15]) was “tde”. The Activity (MDA-MB-231 [16]) was “Active”, the Activity (MDA-MB-231 [17]) was “Active” and the Activity (MDA-MB-231 [18]) was “Active”. The Activity (MDA-MB-231 [19]) was “Active”, the Activity (MDA-MB-231 [20]) was “Active” and the Activity (MDA-MB-231 [40]) was “Active”. The Activity (MDA-MB-231 [41]) was “Active”, the Activity (MDA-MB-231 [42]) was “Active” and the permeability [43] was 60.4%.

With `CC(C)c1cc2c(cc1O)[C@@]1(C)CCCC(C)(C)[C@@H]1CC2` [FERRUGINOL] the Activity (MDA-MB-231 [44]) was “Active”, the Activity (HEK293) was “Non-toxic” and the Activity (HepG2) was “Non-toxic”. For the same compound, the Activity (MDA-MB-231 [45]) was “Active”, the Activity (MDA-MB-231 [46]) was 50.76% and the Activity (MDA-MB-231 [47]) was 19.54%. It also gave an Activity (MDA-MB-231 [48]) of 29.7%, an Activity (MDA-MB-231 [4]) of 0.2% and an Activity (MDA-MB-231 [14]) of 9.6%. The Activity (MDA-MB-231 [5]) was 85.8%, the Activity (MDA-MB-231 [6]) was 4.4% and the Activity (MDA-MB-231 [15]) was “tde”. For the same compound, the Activity (MDA-MB-231 [16]) was “Active”, the Activity (MDA-MB-231 [18]) was “inactive” and the Activity (MDA-MB-231 [20]) was “Active”.
